These results are taken from ChEMBL document CHEMBL1128434, “Gonadotropin-releasing hormone antagonists: novel members of the azaline B family” (1995).

The species entered for test [1] is Rattus norvegicus. The experiment in a line: Effect in the anti ovulatory assay (AOA) in rats expressed as no. of rats ovulating/No of rats treated at 1.0 mg; 3/9. Format: functional.
The target in test [2] is T1, Gonadotropin-releasing hormone receptor (Rattus norvegicus) (UniProt P30969).
T1 sequence (whole entry): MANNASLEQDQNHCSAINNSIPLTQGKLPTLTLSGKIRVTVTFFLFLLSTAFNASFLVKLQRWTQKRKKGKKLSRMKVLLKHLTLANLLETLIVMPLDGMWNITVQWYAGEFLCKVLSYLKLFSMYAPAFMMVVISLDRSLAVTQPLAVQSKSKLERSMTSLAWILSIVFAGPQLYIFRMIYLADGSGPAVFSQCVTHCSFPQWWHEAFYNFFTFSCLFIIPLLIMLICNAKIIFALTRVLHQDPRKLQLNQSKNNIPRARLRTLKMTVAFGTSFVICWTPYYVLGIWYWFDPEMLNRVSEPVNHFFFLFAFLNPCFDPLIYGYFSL
The experiment in a line: Effect in the anti ovulatory assay (AOA) in rats expressed as no. of rats ovulating/No of rats treated at 2.5 mg; 0/8. Format: functional.

Test [3] concerns the target T1, Gonadotropin-releasing hormone receptor (Rattus norvegicus). The experiment in a line: Duration of action measured using castrated male rat assay to inhibit luteinizing hormone release.; fully active at 72 hr. It counts as functional.
The species entered for test [4] is Rattus norvegicus. The experiment in a line: Effect in the anti ovulatory assay (AOA) in rats expressed as no. of rats ovulating/No of rats treated at 10 mg; 1/6. It counts as functional.
For test [5], the species on record is Rattus norvegicus. The experiment in a line: Effect in the anti ovulatory assay (AOA) in rats expressed as no. of rats ovulating/No of rats treated at 2.5 mg; 0/9. It counts as functional.
For test [6], the species on record is Rattus norvegicus. The experiment in a line: Effect in the anti ovulatory assay (AOA) in rats expressed as no. of rats ovulating/No of rats treated at 1.0 mg; 6/6. Format: functional.
Test [7] is filed under the species Rattus norvegicus. The experiment in a line: Duration of action measured using castrated male rat assay to inhibit luteinizing hormone release.; fully active at 48 hr but not at 72 hr. Format: functional.
The species named for test [8] is Rattus norvegicus. The experiment in a line: Effect in the anti ovulatory assay (AOA) in rats expressed as no. of rats ovulating/No of rats treated at 1.0 mg; 5/13. Format: functional.
The species entered for test [9] is Rattus norvegicus. The experiment in a line: Effect in the anti ovulatory assay (AOA) in rats expressed as no. of rats ovulating/No of rats treated at 0.5 mg; 6/7. It counts as functional.
Test [10] is filed under the species Rattus norvegicus. The experiment in a line: Effect in the anti ovulatory assay (AOA) in rats expressed as no. of rats ovulating/No of rats treated at 2.5 mg; 0/7. It counts as functional.
The target in test [11] is T1, Gonadotropin-releasing hormone receptor (Rattus norvegicus). The experiment in a line: In vitro potency to inhibit GnRH-mediated LH secretion by cultured pituitary cells relative to [Ac-delta-Pro1,DFpa2,DTrp36]GnRH. It counts as functional, cell-based. As to conditions: Pituitary gland cell. A digest of the protocol: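 Dispersed rat pituitary cells in culture; antagonist inhibition of GnRH-stimulated LH secretion. Potency expressed relative to standard antagonist [Ac-Δ3Pro1,D4FPhe2,DTrp3,6]GnRH taken as 1.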

Test [12] is filed under the species Rattus norvegicus. The experiment in a line: Effect in the anti ovulatory assay (AOA) in rats expressed as no. of rats ovulating/No of rats treated at 50 mg; 4/4. It counts as functional.
Test [13] is filed under the species Rattus norvegicus. The experiment in a line: Effect in the anti ovulatory assay (AOA) in rats expressed as no. of rats ovulating/No of rats treated at 1.0 mg; 7/8. Format: functional.
Test [14] is filed under the species Rattus norvegicus. The experiment in a line: Effect in the anti ovulatory assay (AOA) in rats expressed as no. of rats ovulating/No of rats treated at 2.5 mg; 0/6.
Test [15] is filed under the species Rattus norvegicus. The experiment in a line: Effect in the anti ovulatory assay (AOA) in rats expressed as no. of rats ovulating/No of rats treated at 2.5 mg; 0/6. It counts as functional.
The species named for test [16] is Rattus norvegicus. The experiment in a line: Effect in the anti ovulatory assay (AOA) in rats expressed as no. of rats ovulating/No of rats treated at 5.0 mg; 0/6. Format: functional.
For test [17], the species on record is Rattus norvegicus. The experiment in a line: Effect in the anti ovulatory assay (AOA) in rats expressed as no. of rats ovulating/No of rats treated at 2.5 mg; 4/4. Format: functional.

As to `CC(=O)N[C@H](Cc1ccc2ccccc2c1)C(=O)N[C@H](Cc1ccc(Cl)cc1)C(=O)N[C@H](Cc1cccnc1)C(=O)N[C@@H](CO)C(=O)N[C@@H](Cc1ccc(NC=O)cc1)C(=O)N[C@H](Cc1ccc(NC=O)cc1)C(=O)N[C@@H](CC(C)C)C(=O)N[C@@H](CCCCNC(C)C)C(=O)N1CCC[C@H]1C(=O)N[C@H](C)N`, the entries for the “No. of rats ovulated” value (in the test listed under Rattus norvegicus [1]; in test [2]) were 3 and 0, respectively. In test [3], the Duration of action came to 72 h.
For the compound `CC(=O)N[C@H](Cc1ccc(N)cc1)C(=O)N[C@H](Cc1ccc(Cl)cc1)C(=O)N[C@H](Cc1cccnc1)C(=O)N[C@@H](CO)C(=O)N[C@@H](Cc1ccc(Nc2n[nH]c(N)n2)cc1)C(=O)N[C@H](Cc1ccc(Nc2n[nH]c(N)n2)cc1)C(=O)N[C@@H](CC(C)C)C(=O)N[C@@H](CCCCNC(C)C)C(=O)N1CCC[C@H]1C(=O)N[C@H](C)N`, in the test listed under Rattus norvegicus [4], the “No. of rats ovulated” value came out at 1.
Consider `CC(=O)N[C@H](Cc1ccc2ccccc2c1)C(=O)N[C@H](Cc1ccc(Cl)cc1)C(=O)N[C@H](Cc1cccnc1)C(=O)N[C@@H](CO)C(=O)N[C@@H](Cc1ccc(Nc2n[nH]c(N)n2)cc1)C(=O)N[C@H](Cc1ccc(Nc2n[nH]c(N)n2)cc1)C(=O)N[C@@H](Cc1ccccc1)C(=O)N[C@@H](CCCCNC(C)C)C(=O)N1CCC[C@H]1C(=O)N[C@H](C)N`, for which the figures for the “No. of rats ovulated” value in the test filed under Rattus norvegicus [5] and in the test listed under Rattus norvegicus [6] were 0 and 6, respectively. Further, the Duration of action result in the test listed under Rattus norvegicus [7] is “Intermediate”.
In the case of `CC(=O)Nc1ccc(C[C@H](NC(=O)[C@H](CO)NC(=O)[C@@H](Cc2cccnc2)NC(=O)[C@@H](Cc2ccc(Cl)cc2)NC(=O)[C@@H](Cc2ccc3ccccc3c2)NC(C)=O)C(=O)N[C@H](Cc2ccc(NC(C)=O)cc2)C(=O)N[C@@H](CC(C)C)C(=O)N[C@@H](CCCCNC(C)C)C(=O)N2CCC[C@H]2C(=O)N[C@H](C)N)cc1`, the “No. of rats ovulated” value was 5 in the test listed under Rattus norvegicus [8], 6 in the test filed under Rattus norvegicus [9] and 0 in the test filed under Rattus norvegicus [10]. The same compound registered a Duration of action in test [3] of 72 h.
For `CC(=O)N[C@H](Cc1ccc2ccccc2c1)C(=O)N[C@H](Cc1ccc(Cl)cc1)C(=O)N[C@H](Cc1cccnc1)C(=O)N[C@@H](CO)C(=O)N[C@@H](Cc1ccc(NC(=O)Nc2ccccc2Cl)cc1)C(=O)N[C@H](Cc1ccc(NC(=O)Nc2ccccc2Cl)cc1)C(=O)N[C@@H](CC(C)C)C(=O)N[C@@H](CCCCNC(C)C)C(=O)N1CCC[C@H]1C(=O)N[C@H](C)N`, in test [11], the Relative potency was found to be 0.1. Also, the “No. of rats ovulated” value in the test listed under Rattus norvegicus [12] came to 4.
For the compound `CC(=O)N[C@H](Cc1ccc2ccccc2c1)C(=O)N[C@H](Cc1ccc(Cl)cc1)C(=O)N[C@H](Cc1cccnc1)C(=O)N[C@@H](CO)C(=O)N[C@@H](Cc1ccc(N)cc1)C(=O)N[C@H](Cc1ccc(N)cc1)C(=O)N[C@@H](CC(C)C)C(=O)N[C@@H](CCCCNC(C)C)C(=O)N1CCC[C@H]1C(=O)N[C@H](C)N`, the results for the “No. of rats ovulated” value in the test listed under Rattus norvegicus [13], in the test listed under Rattus norvegicus [14] and in the test listed under Rattus norvegicus [15] were 7, 0 and 0, respectively. In [11], the Relative potency worked out at 0.74. Besides, the Duration of action in test [3] is 72 h.
Regarding `CC(=O)N[C@H](Cc1ccc2ccccc2c1)C(=O)N[C@H](Cc1ccc(Cl)cc1)C(=O)N[C@H](Cc1cccnc1)C(=O)N[C@@H](CO)C(=O)N(C)[C@@H](Cc1ccc(Nc2n[nH]c(N)n2)cc1)C(=O)N[C@H](Cc1ccc(Nc2n[nH]c(N)n2)cc1)C(=O)N[C@@H](CC(C)C)C(=O)N[C@@H](Cc1ccc(CNC(C)C)cc1)C(=O)N1CCC[C@H]1C(=O)N[C@H](C)N`, the “No. of rats ovulated” value in the test listed under Rattus norvegicus [16] was 0; in the test listed under Rattus norvegicus [17], 4.
